Results: the M2OR odorant receptor database

Key:
Conditions in all cases: stereoisomer not certain
OR51D1 (Homo sapiens) = biological target: T1, OR51D1 (Homo sapiens) (UniProt Q8NGF3)
T1 sequence (whole entry): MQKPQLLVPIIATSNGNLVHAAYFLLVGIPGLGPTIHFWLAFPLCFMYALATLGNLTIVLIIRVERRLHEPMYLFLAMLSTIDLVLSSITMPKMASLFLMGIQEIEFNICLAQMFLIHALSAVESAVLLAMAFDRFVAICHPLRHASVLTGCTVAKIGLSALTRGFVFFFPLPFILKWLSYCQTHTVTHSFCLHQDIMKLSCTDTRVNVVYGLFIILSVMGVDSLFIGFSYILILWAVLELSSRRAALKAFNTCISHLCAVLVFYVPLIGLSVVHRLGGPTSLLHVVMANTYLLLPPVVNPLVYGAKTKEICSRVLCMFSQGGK
Procedure, shortened: (§1)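 Each receptor–molecule pair is labelled responsive or non-responsive (inactive) according to whether the original authors judged the measured signal statistically different from baseline. The data were taken from the main text and supplementary material of published papers and checked for typos and inconsistencies. Assay methods differed by source, with transient luciferase assays in mammalian cell lines being common.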

OR51E1 (Homo sapiens) = biological target: T2, OR51E1 (Homo sapiens) (UniProt Q8TCB6)
T2 sequence (whole entry): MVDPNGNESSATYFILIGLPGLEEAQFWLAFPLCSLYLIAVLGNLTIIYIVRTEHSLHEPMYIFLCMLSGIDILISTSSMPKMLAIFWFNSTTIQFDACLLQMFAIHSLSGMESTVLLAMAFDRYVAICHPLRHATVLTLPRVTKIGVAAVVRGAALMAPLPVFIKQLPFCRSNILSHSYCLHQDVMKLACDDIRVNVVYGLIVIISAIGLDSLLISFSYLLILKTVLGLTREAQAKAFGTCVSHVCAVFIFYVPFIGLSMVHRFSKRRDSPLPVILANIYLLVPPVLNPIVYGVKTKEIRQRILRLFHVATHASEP
Procedure, shortened: as §1

OR51E2 (Homo sapiens) = biological target: T3, OR51E2 (Homo sapiens) (UniProt Q9H255)
T3 sequence (whole entry): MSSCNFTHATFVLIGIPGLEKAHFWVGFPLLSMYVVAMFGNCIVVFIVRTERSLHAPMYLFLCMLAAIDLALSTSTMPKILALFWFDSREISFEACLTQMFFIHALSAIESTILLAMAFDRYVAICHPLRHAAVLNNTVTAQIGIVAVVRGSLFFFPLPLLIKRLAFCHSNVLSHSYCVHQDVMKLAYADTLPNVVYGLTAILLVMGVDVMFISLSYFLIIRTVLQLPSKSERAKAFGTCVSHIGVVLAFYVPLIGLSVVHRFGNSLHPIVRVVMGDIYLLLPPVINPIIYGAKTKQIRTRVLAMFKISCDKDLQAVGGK
Procedure, shortened: as §1

OR51F1 (Homo sapiens) = biological target: T4, OR51F1 (Homo sapiens) (UniProt A6NGY5)
T4 sequence (whole entry): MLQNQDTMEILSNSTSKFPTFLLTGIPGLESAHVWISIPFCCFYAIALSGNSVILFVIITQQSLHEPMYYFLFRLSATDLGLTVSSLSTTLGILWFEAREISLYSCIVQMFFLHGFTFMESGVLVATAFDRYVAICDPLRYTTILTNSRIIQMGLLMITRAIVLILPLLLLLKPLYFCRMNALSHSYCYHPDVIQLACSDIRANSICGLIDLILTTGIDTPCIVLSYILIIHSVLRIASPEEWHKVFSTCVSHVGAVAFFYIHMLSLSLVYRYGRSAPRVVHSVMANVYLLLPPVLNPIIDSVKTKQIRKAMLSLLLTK
Procedure, shortened: as §1

OR51F2 (Homo sapiens) = biological target: T5, OR51F2 (Homo sapiens) (UniProt Q8NH61)
T5 sequence (whole entry): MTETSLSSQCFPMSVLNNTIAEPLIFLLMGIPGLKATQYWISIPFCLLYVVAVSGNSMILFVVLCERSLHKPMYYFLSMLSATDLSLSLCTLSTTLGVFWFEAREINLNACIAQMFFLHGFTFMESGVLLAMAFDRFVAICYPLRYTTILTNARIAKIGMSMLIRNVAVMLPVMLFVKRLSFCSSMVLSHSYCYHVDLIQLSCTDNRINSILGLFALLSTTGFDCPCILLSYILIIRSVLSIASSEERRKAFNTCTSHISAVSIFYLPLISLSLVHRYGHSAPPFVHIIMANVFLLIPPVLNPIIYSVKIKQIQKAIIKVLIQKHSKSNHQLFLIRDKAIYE
Procedure, shortened: as §1

OR51G1 (Homo sapiens) = biological target: T6, OR51G1 (Homo sapiens) (UniProt Q8NGK1)
T6 sequence (whole entry): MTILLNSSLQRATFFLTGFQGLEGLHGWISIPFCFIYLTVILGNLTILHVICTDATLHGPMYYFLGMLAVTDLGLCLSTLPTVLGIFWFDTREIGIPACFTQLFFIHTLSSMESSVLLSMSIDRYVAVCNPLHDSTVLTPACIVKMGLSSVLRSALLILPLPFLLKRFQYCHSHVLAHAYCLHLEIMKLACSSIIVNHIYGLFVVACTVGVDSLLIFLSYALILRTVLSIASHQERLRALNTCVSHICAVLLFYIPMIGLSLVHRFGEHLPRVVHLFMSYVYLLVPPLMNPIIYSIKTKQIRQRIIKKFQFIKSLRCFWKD
Procedure, shortened: as §1

OR51G2 (Homo sapiens) = biological target: T7, OR51G2 (Homo sapiens) (UniProt Q8NGK0)
T7 sequence (whole entry): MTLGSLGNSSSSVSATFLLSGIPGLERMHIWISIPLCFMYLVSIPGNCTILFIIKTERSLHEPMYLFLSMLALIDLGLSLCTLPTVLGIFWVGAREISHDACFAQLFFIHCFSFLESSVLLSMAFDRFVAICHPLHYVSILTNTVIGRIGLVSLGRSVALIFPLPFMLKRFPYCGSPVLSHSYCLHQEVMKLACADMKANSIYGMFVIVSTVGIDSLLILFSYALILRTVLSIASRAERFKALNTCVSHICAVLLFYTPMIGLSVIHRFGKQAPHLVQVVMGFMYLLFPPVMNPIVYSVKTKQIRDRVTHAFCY
Procedure, shortened: as §1

OR51I1 (Homo sapiens) = biological target: T8, OR51I1 (Homo sapiens) (UniProt Q9H343)
T8 sequence (whole entry): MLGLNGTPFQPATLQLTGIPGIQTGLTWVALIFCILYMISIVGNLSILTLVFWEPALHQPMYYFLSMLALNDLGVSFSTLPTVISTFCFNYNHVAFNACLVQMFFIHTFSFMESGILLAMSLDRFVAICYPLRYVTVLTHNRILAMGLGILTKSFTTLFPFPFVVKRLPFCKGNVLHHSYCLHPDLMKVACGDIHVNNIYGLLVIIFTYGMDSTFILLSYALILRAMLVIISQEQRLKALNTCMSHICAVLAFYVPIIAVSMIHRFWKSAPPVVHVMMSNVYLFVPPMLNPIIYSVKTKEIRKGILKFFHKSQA
Procedure, shortened: as §1

OR51H1 (Homo sapiens) = OR51H1 (Homo sapiens) (UniProt Q8NH63)
Chain of OR51H1 (Homo sapiens) (Q8NH63 whole entry): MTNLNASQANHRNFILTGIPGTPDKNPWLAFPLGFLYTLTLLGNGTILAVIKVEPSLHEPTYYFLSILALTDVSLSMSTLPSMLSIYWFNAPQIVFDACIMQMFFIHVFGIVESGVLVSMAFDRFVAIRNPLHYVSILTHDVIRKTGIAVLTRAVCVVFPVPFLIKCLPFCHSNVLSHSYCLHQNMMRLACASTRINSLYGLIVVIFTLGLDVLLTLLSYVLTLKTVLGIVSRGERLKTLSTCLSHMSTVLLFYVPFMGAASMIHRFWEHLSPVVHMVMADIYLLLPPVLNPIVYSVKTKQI
Procedure, shortened: as §1
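Also: active if original authors judged signal statistically different from baseline.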

CCCCCC(=O)C(C)C(C)=O (configuration not stated)
odorant receptor agonist call (OR51D1 (Homo sapiens)): inactive
odorant receptor agonist call (OR51E1 (Homo sapiens)): inactive
odorant receptor agonist call (OR51E2 (Homo sapiens)): inactive
odorant receptor agonist call (OR51F1 (Homo sapiens)): inactive
odorant receptor agonist call (OR51F2 (Homo sapiens)): inactive
odorant receptor agonist call (OR51G1 (Homo sapiens)): inactive
odorant receptor agonist call (OR51G2 (Homo sapiens)): inactive
odorant receptor agonist call (OR51I1 (Homo sapiens)): inactive

CCCCCCC=CCCC=O
odorant receptor agonist call (OR51D1 (Homo sapiens)): inactive
odorant receptor agonist call (OR51E1 (Homo sapiens)): inactive
odorant receptor agonist call (OR51E2 (Homo sapiens)): inactive
odorant receptor agonist call (OR51F1 (Homo sapiens)): inactive
odorant receptor agonist call (OR51F2 (Homo sapiens)): inactive
odorant receptor agonist call (OR51G1 (Homo sapiens)): inactive
odorant receptor agonist call (OR51G2 (Homo sapiens)): inactive
odorant receptor agonist call (OR51I1 (Homo sapiens)): inactive

CC(CO)CS (configuration not stated)
odorant receptor agonist call (OR51D1 (Homo sapiens)): inactive
odorant receptor agonist call (OR51E1 (Homo sapiens)): inactive
odorant receptor agonist call (OR51E2 (Homo sapiens)): inactive
odorant receptor agonist call (OR51F1 (Homo sapiens)): inactive
odorant receptor agonist call (OR51F2 (Homo sapiens)): inactive
odorant receptor agonist call (OR51G1 (Homo sapiens)): inactive
odorant receptor agonist call (OR51G2 (Homo sapiens)): inactive
odorant receptor agonist call (OR51I1 (Homo sapiens)): inactive

CC1CCCCCCCCCCCCC(=O)C1 (configuration not stated)
odorant receptor agonist call (OR51D1 (Homo sapiens)): inactive
odorant receptor agonist call (OR51E2 (Homo sapiens)): inactive
odorant receptor agonist call (OR51F1 (Homo sapiens)): inactive
odorant receptor agonist call (OR51F2 (Homo sapiens)): inactive
odorant receptor agonist call (OR51G1 (Homo sapiens)): inactive
odorant receptor agonist call (OR51G2 (Homo sapiens)): inactive
odorant receptor agonist call (OR51H1 (Homo sapiens)): inactive
odorant receptor agonist call (OR51I1 (Homo sapiens)): inactive

CCCCCCCCCCCC(=O)O
odorant receptor agonist call (OR51E1 (Homo sapiens)): inactive

CCCCC(S)C(C)CO (configuration not stated)
odorant receptor agonist call (OR51D1 (Homo sapiens)): inactive
odorant receptor agonist call (OR51E1 (Homo sapiens)): inactive
odorant receptor agonist call (OR51E2 (Homo sapiens)): inactive
odorant receptor agonist call (OR51F1 (Homo sapiens)): inactive
odorant receptor agonist call (OR51F2 (Homo sapiens)): inactive
odorant receptor agonist call (OR51G1 (Homo sapiens)): inactive
odorant receptor agonist call (OR51G2 (Homo sapiens)): inactive
odorant receptor agonist call (OR51I1 (Homo sapiens)): inactive

CCCCCCO
odorant receptor agonist call (OR51E1 (Homo sapiens)): inactive
odorant receptor agonist call (OR51E2 (Homo sapiens)): inactive

CCCCOC=O
odorant receptor agonist call (OR51E1 (Homo sapiens)): inactive
odorant receptor agonist call (OR51E2 (Homo sapiens)): inactive

CC12CCC(CC1=O)C2(C)C (configuration not stated)
odorant receptor agonist call (OR51E1 (Homo sapiens)): inactive
odorant receptor agonist call (OR51E2 (Homo sapiens)): inactive

C=C(C)C1CCC(C)C(=O)C1 (configuration not stated)
odorant receptor agonist call (OR51E1 (Homo sapiens)): inactive
odorant receptor agonist call (OR51E2 (Homo sapiens)): inactive

CCCCCCCCCCO
odorant receptor agonist call (OR51E1 (Homo sapiens)): inactive
odorant receptor agonist call (OR51E2 (Homo sapiens)): inactive

CCCCC(C)=O
odorant receptor agonist call (OR51E1 (Homo sapiens)): inactive
odorant receptor agonist call (OR51E2 (Homo sapiens)): inactive

CCCCCC(=O)CC
odorant receptor agonist call (OR51E1 (Homo sapiens)): inactive
odorant receptor agonist call (OR51E2 (Homo sapiens)): inactive

COc1cc(C(=O)O)ccc1O
odorant receptor agonist call (OR51E1 (Homo sapiens)): inactive
odorant receptor agonist call (OR51E2 (Homo sapiens)): inactive

CCCCOC(=O)C(C)OC(=O)CCC (configuration not stated)
odorant receptor agonist call (OR51E1 (Homo sapiens)): active
odorant receptor agonist call (OR51E2 (Homo sapiens)): inactive

CCCCCCCC(=O)[O-].[H+]
odorant receptor agonist call (OR51E1 (Homo sapiens)): inactive
odorant receptor agonist call (OR51E2 (Homo sapiens)): inactive

CCCCC(=O)CC
odorant receptor agonist call (OR51E1 (Homo sapiens)): inactive
odorant receptor agonist call (OR51E2 (Homo sapiens)): inactive

CCCCCCCCC(=O)O
odorant receptor agonist call (OR51E1 (Homo sapiens)): active
odorant receptor agonist call (OR51E2 (Homo sapiens)): inactive

CC(=O)OCc1ccccc1
odorant receptor agonist call (OR51E1 (Homo sapiens)): inactive
odorant receptor agonist call (OR51E2 (Homo sapiens)): inactive

O=C1Cc2ccccc2O1
odorant receptor agonist call (OR51E1 (Homo sapiens)): inactive
odorant receptor agonist call (OR51E2 (Homo sapiens)): inactive

CCCCCO
odorant receptor agonist call (OR51E1 (Homo sapiens)): inactive
odorant receptor agonist call (OR51E2 (Homo sapiens)): inactive

CCC(C(=O)O)c1ccccc1 (configuration not stated)
odorant receptor agonist call (OR51E1 (Homo sapiens)): inactive
odorant receptor agonist call (OR51E2 (Homo sapiens)): inactive

CC(=O)Oc1ccccc1
odorant receptor agonist call (OR51E1 (Homo sapiens)): inactive
odorant receptor agonist call (OR51E2 (Homo sapiens)): inactive

c1ccccc1
odorant receptor agonist call (OR51E1 (Homo sapiens)): inactive
odorant receptor agonist call (OR51E2 (Homo sapiens)): inactive

O=C(c1ccccc1)c1ccccc1
odorant receptor agonist call (OR51E1 (Homo sapiens)): inactive
odorant receptor agonist call (OR51E2 (Homo sapiens)): inactive

CCC(=O)O
odorant receptor agonist call (OR51E1 (Homo sapiens)): inactive
odorant receptor agonist call (OR51E2 (Homo sapiens)): active

CCCCCCCCCC(=O)[O-].[H+]
odorant receptor agonist call (OR51E1 (Homo sapiens)): inactive
odorant receptor agonist call (OR51E2 (Homo sapiens)): inactive

CCCC(=O)C(C)=O
odorant receptor agonist call (OR51E1 (Homo sapiens)): inactive
odorant receptor agonist call (OR51E2 (Homo sapiens)): inactive

CCOC(=O)C(C)C
odorant receptor agonist call (OR51E1 (Homo sapiens)): inactive
odorant receptor agonist call (OR51E2 (Homo sapiens)): inactive

O=c1ccc2ccccc2o1
odorant receptor agonist call (OR51E1 (Homo sapiens)): inactive
odorant receptor agonist call (OR51E2 (Homo sapiens)): inactive

CC(=O)C=CC1=C(C)CCCC1(C)C
odorant receptor agonist call (OR51E2 (Homo sapiens)): inactive

CCCCC(=O)O
odorant receptor agonist call (OR51E2 (Homo sapiens)): inactive

CCCCCCCCS
odorant receptor agonist call (OR51E1 (Homo sapiens)): inactive
odorant receptor agonist call (OR51E2 (Homo sapiens)): inactive

CCCCCCCCCS
odorant receptor agonist call (OR51E1 (Homo sapiens)): inactive
odorant receptor agonist call (OR51E2 (Homo sapiens)): inactive

CC(=O)OCC=C(C)C
odorant receptor agonist call (OR51E1 (Homo sapiens)): inactive
odorant receptor agonist call (OR51E2 (Homo sapiens)): inactive

CCCC(C)=O
odorant receptor agonist call (OR51E1 (Homo sapiens)): inactive
odorant receptor agonist call (OR51E2 (Homo sapiens)): inactive

CCC(=O)C(=O)CC
odorant receptor agonist call (OR51E1 (Homo sapiens)): inactive
odorant receptor agonist call (OR51E2 (Homo sapiens)): inactive

CCCCCC=O
odorant receptor agonist call (OR51E1 (Homo sapiens)): inactive
odorant receptor agonist call (OR51E2 (Homo sapiens)): inactive

CCCCCCOC(C)=O
odorant receptor agonist call (OR51E1 (Homo sapiens)): inactive
odorant receptor agonist call (OR51E2 (Homo sapiens)): inactive

CC(C)=CCCC(C)CCO (configuration not stated)
odorant receptor agonist call (OR51E1 (Homo sapiens)): inactive
odorant receptor agonist call (OR51E2 (Homo sapiens)): inactive
